Measured values taken from ChEMBL document CHEMBL1268869, “Structural optimization and biological evaluation of substituted bisphenol A derivatives as beta-amyloid peptide aggregation inhibitors” (J Med Chem, 2010).
Calls of active or inactive are those of the source. No cut-off for these calls is given here.

Columns and labels:
[1] = Inhibition of amyloid beta (1-42) aggregation by thioflavin T fluorescence method
Procedure, shortened: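 Compound (2 μL of 0.1–10.0 mM) was mixed with 4 μL of 50 μM Aβ1-42 in PBS pH 7.4 containing 11% ethanol, 2 h at room temperature. Then 40 μM ThT in PBS/10% ethanol was added. Fluorescence was read with excitation 430 nm and emission 488 nm.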

PC-12 [2] = experiment: Neuroprotective activity against rat PC12 cells assessed as reversal of amyloid beta (1 to 42)-induced neuronal damage in at 3 uM after 48 hrs by MTT assay; type: functional
Procedure, shortened: (§1)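 Differentiated PC-12 cells (10 000/well) received compound diluted in Aβ1-42 solution (5% DMSO water stock), giving final 10 μM Aβ1-42 with 0–3 μM compound (0.01–3 μM; dose curve 0.003–3 μM), for 48 h. MTT absorbance at 570 nm was normalized to full-kill and media controls. 3 independent experiments × 3 replicates.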

[3] = Inhibition of gamma-secretase by fluorogenic substrate assay
Procedure, shortened: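 Membrane protein (10 μg/well) was incubated with 6 μM fluorogenic substrate and compound in reaction buffer, 100 μL final, at 37 C for 5 h. Fluorescence was read at excitation 355 nm and emission 440 nm. L685,458 was the reference inhibitor. Dose-response curves were fitted by nonlinear regression.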

PC-12 [4] = experiment: Neuroprotective activity against rat PC12 cells assessed as reversal of amyloid beta (1 to 42)-induced neuronal damage after 48 hrs by MTT assay; type: functional, cell-based; procedure, shortened: as §1
[5] = Inhibition of amyloid beta (1 to 42) fibrillation after 5 days at 37 degC by PICUP assay
Procedure, shortened: (§2)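 Aβ1-42 was HFIP-treated, sonicated 30 min, dried under nitrogen and redissolved in water. Photo-crosslinking used Ru(bpy)3Cl2 and APS (Aβ/Ru/APS 1/4/80) under a 150 W xenon lamp for 3 s, then quench, 95 C for 5 min and 15% tricine SDS-PAGE. Monomer/(dimer+tetramer) band pixels were compared.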

[6] = Inhibition of amyloid beta (12-28) fibrillation assessed as increase in beta-sheet conformation at 3:1 compound to protein ratio by CD spectroscopy assay; details: concentration not given here
Procedure, shortened: (§3)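 HFIP-treated Aβ12-28 was dissolved in 50% TFE/water at 80 μM, with compound at 1:3 protein:compound. CD spectra were taken in a 0.1 cm path cuvette. Secondary-structure content (helix, β-sheet, turn) was obtained by spectral deconvolution.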

[7] = Inhibition of amyloid beta (1 to 42) fibrillation after 27 days by AFM assay; details: in the assay text read “after 17 days” for “after 27 days”
Procedure, shortened: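 For fibril formation, 200 μM Aβ1-42 in water/DMSO was kept 17 days at 37 C. These fibrils were then incubated with compound (10 mM stock) or DMSO for 27 days at 37 C. Samples were diluted 5-fold in water, dried on mica and imaged by tapping-mode AFM.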

[8] = Inhibition of amyloid beta (12-28) fibrillation assessed as increase in beta-turn conformational component at 3:1 compound to protein ratio by CD spectroscopy assay; details: concentration not given here; procedure, shortened: as §3
[9] = Inhibition of amyloid beta (12-28) fibrillation assessed as decrease in alpha-helix component at 3:1 compound to protein ratio by CD spectroscopy assay; details: concentration not given here
PC-12 [10] = experiment: Cytotoxicity against rat PC12 cells at 1 uM by MTT assay; type: cell-based; details: pc-12, 1 µM
Procedure, shortened: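 Differentiated PC-12 cells in DMEM with 10% heat-inactivated FBS and 2 mM L-glutamine, 37 C, 5% CO2. Plated at 10 000 cells/well and treated 24 h later with compound diluted in medium (0.1 nM to 100 μM) for 48 h. MTT read at 570 nm. Viability scaled between media and 5 μM staurosporine controls. At least 3 independent experiments × 3 replicates.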

PC-12 [11] = experiment: Neuroprotective activity against rat PC12 cells assessed as reversal of amyloid beta (1 to 42)-induced neuronal damage in at 1 uM after 48 hrs by MTT assay; type: functional; procedure, shortened: as §1
[12] = Inhibition of amyloid beta (1 to 42) fibrillation […] by PICUP assay; procedure, shortened: as §2

SMILES	IC50 ([1]; read-out: IC50)	IC50 [1]	further results
Cc1cc(C(C)(C)c2cc(C)c(OCC(O)CN3CCCCCC3)c(C)c2)cc(C)c1OCC(O)CN1CCCCCC1 (stereo not drawn)	6.2 µM	–	–
OC(COc1ccc(C(c2ccc(OCC(O)CN3CCOCC3)cc2)(C(F)(F)F)C(F)(F)F)cc1)CN1CCOCC1 (stereo not drawn)	–	Not Active	–
Cc1cc(C(C)(C)c2cc(C)c(OCC(O)CNc3ccc(C(C)(C)C)cc3)c(C)c2)cc(C)c1OCC(O)CNc1ccc(C(C)(C)C)cc1 (stereo not drawn)	–	Not Active	–
Cc1cc(C)cc(NCC(O)COc2c(C)cc(C(C)(C)c3cc(C)c(OCC(O)CNc4cc(C)cc(C)c4)c(C)c3)cc2C)c1 (stereo not drawn)	–	Not Active	–
CN1CCN(CC(O)COc2c(Br)cc(C(C)(C)c3cc(Br)c(OCC(O)CN4CCN(C)CC4)c(Br)c3)cc2Br)CC1 (stereo not drawn)	23 µM	–	–
Cc1cc(C(C)(C)c2cc(C)c(OCC(O)CN3CCOCC3)c(C)c2)cc(C)c1OCC(O)CN1CCOCC1 (stereo not drawn)	–	Not Active	–
CC1CC(C)CN(CC(O)COc2c(Br)cc(C(C)(C)c3cc(Br)c(OCC(O)CN4CC(C)CC(C)C4)c(Br)c3)cc2Br)C1 (stereo not drawn)	4.8 µM	–	Activity (PC-12 [2]): 104.2%; IC50 [3]: 5.57 µM; Activity (PC-12 [4]): Dose-dependent effect; IC50 (PC-12 [4]; PC-12, 48 h): 0.8 µM; inhibition [5]: Active; inhibition [6]: 17.4%; inhibition [7]: Active; inhibition [8]: 13.7%; inhibition [9]: 40.4%; Activity (PC-12 [10]): Non-toxic; Activity (PC-12 [11]): 96.6%; inhibition [12]: Active
CN1CCN(CC(O)COc2c(Br)cc(C(c3cc(Br)c(OCC(O)CN4CCN(C)CC4)c(Br)c3)(C(F)(F)F)C(F)(F)F)cc2Br)CC1 (stereo not drawn)	24 µM	–	–
CN1CCN(CC(O)COc2ccc(C3(c4ccc(OCC(O)CN5CCN(C)CC5)c(Br)c4)CCCCC3)cc2Br)CC1 (stereo not drawn)	13 µM	–	–
Cc1cc(C2(c3cc(C)c(OCC(O)CN4CCOCC4)c(C)c3)CCCCCC2)cc(C)c1OCC(O)CN1CCOCC1 (stereo not drawn)	–	Not Active	–
CCCCN(CCCC)CC(O)COc1c(Br)cc(C(C)(C)c2cc(Br)c(OCC(O)CN(CCCC)CCCC)c(Br)c2)cc1Br (stereo not drawn)	0.27 µM	–	–
CC(C)(c1cc(Br)c(OCC(O)CN2CCOCC2)c(Br)c1)c1cc(Br)c(OCC(O)CN2CCOCC2)c(Br)c1 (stereo not drawn)	26 µM	–	–
Cc1cc(C2(c3cc(C)c(OCC(O)CN4CCN(C)CC4)c(C)c3)CCCCCC2)cc(C)c1OCC(O)CN1CCN(C)CC1 (stereo not drawn)	32 µM	–	–
Cc1cc(C2(c3cc(C)c(OCC(O)CN4CCN(C)CC4)c(C)c3)CCCC2)cc(C)c1OCC(O)CN1CCN(C)CC1 (stereo not drawn)	56 µM	–	–
CC(C)(c1ccc(OCC(O)CN2CCOCC2)cc1)c1ccc(OCC(O)CN2CCOCC2)cc1 (stereo not drawn)	–	Not Active	–
Cc1cc(C2(c3cc(C)c(OCC(O)CN4CCOCC4)c(C)c3)CCCCC2)cc(C)c1OCC(O)CN1CCOCC1 (stereo not drawn)	–	Not Active	–
CC(C)(c1cc(Br)c(OCC(O)CN2CCC3(CC2)OCCO3)c(Br)c1)c1cc(Br)c(OCC(O)CN2CCC3(CC2)OCCO3)c(Br)c1 (stereo not drawn)	4.7 µM	–	–
Cc1cc(C(C)(C)c2cc(C)c(OCC(O)CN3CC(C)CC(C)C3)c(C)c2)cc(C)c1OCC(O)CN1CC(C)CC(C)C1 (stereo not drawn)	8.9 µM	–	–

SMILES	IC50 ([1]; read-out: IC50)	IC50 [1]	further results
Cc1cc(C(C)(C)c2ccc(OCC(O)CN3CCOCC3)c(C)c2)ccc1OCC(O)CN1CCOCC1 (stereo not drawn)	–	Not Active	–
Cc1cc(C2(c3cc(C)c(OCC(O)CN4CCOCC4)c(C)c3)CCCC2)cc(C)c1OCC(O)CN1CCOCC1 (stereo not drawn)	–	Not Active	–
CC(C)(c1ccc(OCC(O)CN2CCCCC2)cc1)c1ccc(OCC(O)CN2CCCCC2)cc1 (stereo not drawn)	110 µM	–	–
Cc1cc(C(C)(C)c2cc(C)c(OCC(O)CN3CCCC3)c(C)c2)cc(C)c1OCC(O)CN1CCCC1 (stereo not drawn)	11 µM	–	–
CC(c1cc(Br)c(OCC(O)CN2CCN(C)CC2)c(Br)c1)c1cc(Br)c(OCC(O)CN2CCN(C)CC2)c(Br)c1 (stereo not drawn)	25 µM	–	–
CN1CCN(CC(O)COc2ccc(C(c3ccc(OCC(O)CN4CCN(C)CC4)cc3)(C(F)(F)F)C(F)(F)F)cc2)CC1 (stereo not drawn)	380 µM	–	–
OC(COc1c(Br)cc(C2(c3cc(Br)c(OCC(O)CN4CCOCC4)c(Br)c3)CCCC2)cc1Br)CN1CCOCC1 (stereo not drawn)	–	Not Active	–
Cc1cc(C(C)(C)c2cc(C)c(OCC(O)CN3CCN(C(=O)OC(C)(C)C)CC3)c(C)c2)cc(C)c1OCC(O)CN1CCN(C(=O)OC(C)(C)C)CC1 (stereo not drawn)	0.4 µM	–	IC50 [3]: 1.82 µM
CC(C)(C)c1ccc(NCC(O)COc2c(Br)cc(C(C)(C)c3cc(Br)c(OCC(O)CNc4ccc(C(C)(C)C)cc4)c(Br)c3)cc2Br)cc1 (stereo not drawn)	–	Not Active	–
OC(COc1c(Br)cc(C(c2cc(Br)c(OCC(O)CN3CCOCC3)c(Br)c2)(C(F)(F)F)C(F)(F)F)cc1Br)CN1CCOCC1 (stereo not drawn)	–	Not Active	–
CN1CCN(CC(O)COc2c(Br)cc(C3(c4cc(Br)c(OCC(O)CN5CCN(C)CC5)c(Br)c4)CCCC3)cc2Br)CC1 (stereo not drawn)	24 µM	–	–
Cc1cc(C(C)(C)c2cc(C)c(OCC(O)CN3CCN(C)CC3)c(C)c2)cc(C)c1OCC(O)CN1CCN(C)CC1 (stereo not drawn)	–	Not Active	–
Cc1cc(C(C)(C)c2cc(C)c(OCC(O)CN3CCN(Cc4ccccc4)CC3)c(C)c2)cc(C)c1OCC(O)CN1CCN(Cc2ccccc2)CC1 (stereo not drawn)	6.2 µM	–	–
CN1CCN(CC(O)COc2ccc(C(C)(C)c3ccc(OCC(O)CN4CCN(C)CC4)cc3)cc2)CC1 (stereo not drawn)	–	Not Active	–
Cc1cc(C(C)(C)c2cc(C)c(OCC(O)CN3CCCCC3)c(C)c2)cc(C)c1OCC(O)CN1CCCCC1 (stereo not drawn)	43 µM	–	–
Cc1cc(C2(c3cc(C)c(OCC(O)CN4CCN(C)CC4)c(C)c3)CCCCC2)cc(C)c1OCC(O)CN1CCN(C)CC1 (stereo not drawn)	70 µM	–	–
Cc1cc(C(C)(C)c2cc(C)c(OCC(O)CN3CCC4(CC3)OCCO4)c(C)c2)cc(C)c1OCC(O)CN1CCC2(CC1)OCCO2 (stereo not drawn)	20 µM	–	–
